Calls of active or inactive are those of the source. No cut-off for these calls is given here.
Columns and labels:
[1] = tested on: Human immunodeficiency virus 1; experiment: Antiviral activity against HIV1 pNL4-3 infected in HEK293 cells assessed as reduction in viral transcription by measuring decrease in luciferase activity after 20 hrs by luciferase reporter gene assay; assay type: functional, organism-based
How it was run: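 HEK 293T transiently transfected with pNL4-3.luc.R−E− for 4 h, then treated with compound (0.001−1 μM range; AZT, EFV, RAL 1 μM) for a further 20 h; luciferase activity then measured as read-out of viral gene expression; n = 2.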

[2] = tested on: Human immunodeficiency virus 1; experiment: Antiviral activity against HIV1 infected in HEK293 cells assessed as inhibition of basal LTR transcription after 48 hrs by dual-luciferase reporter gene assay; assay type: functional, organism-based
How it was run: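 HEK 293T cotransfected 4 h with 100 ng pLTR-Luc and 2 ng pSV40-Renilla (no Tat), then compound added; firefly and Renilla luciferase in lysates measured 48 h post-transfection by dual-luciferase assay; n = 2.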

[3] = tested on: Human immunodeficiency virus 1; experiment: Antiviral activity against wild-type VSV-G pseudotyped HIV1 infected in HEK293 cells at 10 uM pretreated for 15 mins followed by viral infection measured after 48 hrs by luciferase reporter gene assay relative to control; assay type: functional; settings: Human immunodeficiency virus 1, HEK293
How it was run: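 Single-concentration screen: compound at final 10 μM added to HEK 293T cells 15 min before VSV-G/HIV-1 infection; cell lysate luciferase measured 48 h postinfection and infectivity expressed relative to equal-volume DMSO solvent control.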

[4] = tested on: Human immunodeficiency virus 1; experiment: Antiviral activity against HIV1 NL4-3 infected in human MT2 cells measured after 72 hrs post infection by fluorAce beta-galactosidase reporter gene assay; assay type: functional, organism-based; settings: Human immunodeficiency virus 1, NL4-3, MT2, 72 h
How it was run: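 MT-2 cells (RPMI 1640, 10% FBS) in 384-well format infected with HIV-1 NL4-3 carrying a β-galactosidase reporter at MOI 0.01; compounds added in DMSO; β-Gal expression read at 72 h postinfection by FluorAce β-Gal reporter assay; n = 2.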

[5] = tested on: Human immunodeficiency virus 1; experiment: Antiviral activity against VSV-G pseudotyped HIV1 infected in human MT2 cells pretreated for 15 mins followed by viral infection measured after 48 hrs by luciferase reporter gene assay; assay type: functional, organism-based; settings: Human immunodeficiency virus 1, MT2
[6] = tested on: Human immunodeficiency virus 1; experiment: Antiviral activity against wild-type VSV-G pseudotyped HIV1 infected in HEK293 cells assessed as time of 50% failure at 0.1 uM measured at 48 hrs post infection by luciferase reporter gene assay; assay type: functional
How it was run: (§1)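 Time-of-addition: HEK 293T infected with VSV-G/HIV-1, then compounds added at successive time points after infection (test compound final 0.1 μM; AZT, EFV, RAL final 1 μM); lysate luciferase read at 48 h postinfection; infectivity (%) versus untreated control.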

[7] = tested on: Human immunodeficiency virus 1; experiment: Antiviral activity against wild-type VSV-G pseudotyped HIV1 infected in HEK293 cells pretreated for 15 mins followed by viral infection measured after 48 hrs by luciferase reporter gene assay; assay type: functional, organism-based; settings: Human immunodeficiency virus 1, HEK293
Murine leukemia virus = experiment: Antiviral activity against wild-type VSV-G pseudotyped MLV infected in HEK293 cells pretreated for 15 mins followed by viral infection measured after 48 hrs by luciferase reporter gene assay; assay type: functional, organism-based
[8] = target: T1, Protein Tat (Human immunodeficiency virus type 1 group M subtype B (isolate HXB2)(HIV-1)) (UniProt P04608); experiment: Inhibition of HIV1 Tat-mediated LTR transcriptional activity expressed in HEK293 cells after 48 hrs by dual-luciferase reporter gene assay; assay type: cell-based; settings: Human immunodeficiency virus 1
T1 sequence (whole entry): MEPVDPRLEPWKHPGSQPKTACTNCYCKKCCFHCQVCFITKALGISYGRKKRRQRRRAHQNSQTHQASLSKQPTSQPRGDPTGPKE
How it was run: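 HEK 293T cotransfected 4 h with 100 ng pLTR-Luc, 70 ng pcDNA3.1-Tat and 2 ng pSV40-Renilla, then cultured with compound; lysate luciferase activities read 48 h post-transfection by dual-luciferase assay; n = 2.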

HEK293 = experiment: Effect on renilla luciferase expression in HEK293 cells up to 1 uM after 24 hrs by luciferase reporter gene assay; assay type: ADME, cell-based; settings: human, hek293, 24 h
How it was run: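 A plasmid encoding Renilla luciferase (pSV40-Renilla) was transiently transfected into HEK 293T cells for 4 h. Cells were then cultured with the test compound at the indicated concentrations, and Renilla luciferase activity in cell lysates was measured 24 h post-transfection as a control for gene translation; n = 2.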

[9] = tested on: Human immunodeficiency virus 1; experiment: Antiviral activity against wild-type VSV-G pseudotyped HIV1 infected in HEK293 cells assessed as time of 50% failure at 1 uM measured at 48 hrs post infection by luciferase reporter gene assay; assay type: functional; how it was run: as §1
[10] = tested on: Human immunodeficiency virus 1; experiment: Antiviral activity against HIV1 pNL4-3 infected in HEK293 cells assessed as reduction in viral transcription by measuring decrease in luciferase activity at 1 uM after 20 hrs by luciferase reporter gene assay; assay type: functional, organism-based
How it was run: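 HEK 293T cells transiently transfected with the pNL4-3.luc.R−E− HIV-1 reporter plasmid (luciferase gene) for 4 h. The test compound was then added at 0.001−1 μM final and incubated for an additional 20 h. Luciferase activity was read 24 h post-transfection as a measure of viral gene expression; n = 2.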

| Structure (SMILES) | inhibition at 10 µM [3] [%] | FT50 [9] [h] | Activity [10] | further results |
| --- | --- | --- | --- | --- |
| Cc1cccc2c1ccc1c3c(c4ocnc4c12)[C@@H](C)CO3 | 76.7 |  |  | Activity [1]: Dose-dependent effect; inhibition [2]: Dose-dependent effect; IC50 [4]: 5.4 µM; IC50 [5]: 30 nM; FT50 [6]: <=20 hr; IC50 [7]: 30 nM; IC50 (Murine leukemia virus): 150 nM; inhibition [8]: Dose-dependent effect; Activity (HEK293): Non-Toxic |
| Cc1cn([C@H]2C[C@H](N=[N+]=[N-])[C@@H](CO)O2)c(=O)[nH]c1=O [ZIDOVUDINE] |  | 7.7 | inactive |  |
| C[C@H]1COc2c1c1ocnc1c1c3c(ccc21)C(C)(C)CCC3 | 18.7 |  |  |  |
| Cc1nc2c3c(c4ccc5c(c4c2o1)CCCC5(C)C)OC[C@@H]3C | 11.2 |  |  |  |
| Cc1nc2c(o1)c1c(c3ccc4c(c32)CCCC4(C)C)OC[C@@H]1C | 18.3 |  |  |  |
| O=C1Nc2ccc(Cl)cc2[C@@](C#CC2CC2)(C(F)(F)F)O1 [EFAVIRENZ] | 100 | 10.1 | inactive | IC50 (Murine leukemia virus): > 10000 nM |
| Cc1cccc2c1ccc1c3c(c4oc(Cc5ccccc5)nc4c12)[C@@H](C)CO3 | 62.1 |  |  | IC50 [7]: 1200 nM |
| Cc1nnc(C(=O)NC(C)(C)c2nc(C(=O)NCc3ccc(F)cc3)c(O)c(=O)n2C)o1 [RALTEGRAVIR] |  | 12 | inactive |  |
| Cc1nc2c(o1)c1c(C)coc1c1ccc3c(C)cccc3c12 | 17.4 |  |  |  |
| Cc1nc2c(o1)c1c(c3ccc4c(C)cccc4c32)OC[C@@H]1C | 2.82 |  |  |  |
